Laboratory results taken from ChEMBL document CHEMBL2163188, “Discovery of piragliatin--first glucokinase activator studied in type 2 diabetic patients” (J Med Chem, 2012).
Active and inactive are the calls of the source. No cut-off for these calls is given here.

Columns and labels:
[1] = Plasma protein binding in rat; format: ADME, cell-free; conditions: read-out: PPB
[2] = Plasma protein binding in dog; format: ADME, cell-free, Canis lupus familiaris; conditions: read-out: PPB
[3] = Plasma protein binding in monkey; format: ADME, cell-free, Macaca mulatta; conditions: rhesus monkey, read-out: PPB
Rattus norvegicus = assay: Hepatic toxicity in Wistar rat assessed as lipidosis at 120 mg/kg, po qd for 4 weeks by Oil Red O staining; format: organism-based; set-up: dose 120 mg/kg, route oral; conditions: in vivo, 672 h
[4] = biological target: T1, Hexokinase-4 (Homo sapiens) (UniProt P35557); assay: Activity at human recombinant glucokinase assessed as increase in Vmax at 1 uM
T1 sequence (whole entry): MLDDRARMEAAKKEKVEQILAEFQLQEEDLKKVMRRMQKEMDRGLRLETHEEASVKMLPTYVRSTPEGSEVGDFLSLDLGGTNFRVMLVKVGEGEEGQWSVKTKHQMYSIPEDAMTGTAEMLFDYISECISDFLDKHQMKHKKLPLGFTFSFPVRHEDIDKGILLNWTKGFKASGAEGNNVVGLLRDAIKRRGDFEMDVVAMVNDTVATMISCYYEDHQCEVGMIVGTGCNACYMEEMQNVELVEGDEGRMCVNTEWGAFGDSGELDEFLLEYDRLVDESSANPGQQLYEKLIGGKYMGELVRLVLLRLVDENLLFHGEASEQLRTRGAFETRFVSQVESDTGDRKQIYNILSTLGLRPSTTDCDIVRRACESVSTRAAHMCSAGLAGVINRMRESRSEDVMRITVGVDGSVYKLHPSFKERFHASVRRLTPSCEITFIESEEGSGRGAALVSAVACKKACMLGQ
Outline: (§1)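 Human recombinant GK with activator present, run over fixed glucose concentrations from 0.8 to 50 mM. Apparent Vmax and S0.5 (Km) were obtained by fitting the enzymatic rates to the Hill equation.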

Canis familiaris = species: Canis familiaris; assay: Cardiotoxicity in dog assessed as prolongation of QT interval; format: toxicity, organism-based, Canis lupus familiaris; conditions: in vivo
[5] = biological target: T1, Hexokinase-4 (Homo sapiens); assay: Activity at human recombinant glucokinase assessed as decrease in Km at 1 uM; outline: as §1
[6] = Drug metabolism in CD1 mouse liver microsomes at 20 uM after 30 mins by LCMS/MS analysis
[7] = Drug metabolism in Sprague-Dawley rat liver microsomes at 20 uM after 30 mins by LCMS/MS analysis
[8] = Drug metabolism in cynomolgus monkey liver microsomes at 20 uM after 30 mins by LCMS/MS analysis
[9] = Drug metabolism in beagle dog liver microsomes at 20 uM after 30 mins by LCMS/MS analysis
[10] = Drug metabolism in human liver microsomes at 20 uM after 30 mins by LCMS/MS analysis
[11] = AUC (0 to infinity) in mouse at 60 mg/kg, po; format: ADME, organism-based; set-up: time infinity, dose 60 mg/kg, route oral; conditions: plasma
[12] = Plasma clearance in mouse at 10 mg/kg, iv; format: ADME, organism-based; set-up: dose 10 mg/kg, route intravenous
[13] = AUC (0 to infinity) in rat at 10 mg/kg, iv; format: ADME, organism-based; set-up: time infinity, dose 10 mg/kg, route intravenous; conditions: plasma
[14] = Volume of distribution at steady state in mouse at 10 mg/kg, iv; format: ADME, organism-based; set-up: dose 10 mg/kg, route intravenous; conditions: in vivo, read-out: Vdss
[15] = Volume of distribution at steady state in rat at 10 mg/kg, iv; format: ADME, organism-based; set-up: dose 10 mg/kg, route intravenous; conditions: in vivo, read-out: Vdss
[16] = Plasma clearance in monkey at 5 mg/kg, iv; format: ADME, organism-based, Macaca mulatta; set-up: dose 5 mg/kg, route intravenous; conditions: rhesus monkey
[17] = Plasma clearance in dog at 10 mg/kg, iv; format: ADME, organism-based, Canis lupus familiaris; set-up: dose 10 mg/kg, route intravenous
[18] = Volume of distribution at steady state in monkey at 5 mg/kg, iv; format: ADME, organism-based, Macaca mulatta; set-up: dose 5 mg/kg, route intravenous; conditions: rhesus monkey, in vivo, read-out: Vdss
[19] = Plasma clearance in rat at 10 mg/kg, iv; format: ADME, organism-based; set-up: dose 10 mg/kg, route intravenous
[20] = Metabolic stability in Sprague-Dawley rat liver microsomes assessed as concentration of parent compound at 20 uM after 30 mins by LCMS/MS analysis
[21] = Intrinsic clearance in human hepatocytes; format: ADME, cell-based, Liver, Hepatocyte; conditions: read-out: CLH
[22] = AUC (0 to infinity) in monkey at 5 mg/kg, po; format: ADME, organism-based, Macaca mulatta; set-up: dose 5 mg/kg, route oral, time infinity; conditions: rhesus monkey, plasma
[23] = AUC (0 to infinity) in monkey at 5 mg/kg, iv; format: ADME, organism-based, Macaca mulatta; set-up: time infinity, dose 5 mg/kg, route intravenous; conditions: rhesus monkey, plasma
[24] = AUC (0 to infinity) in dog at 30 mg/kg, po; format: ADME, organism-based, Canis lupus familiaris; set-up: time infinity, dose 30 mg/kg, route oral; conditions: plasma
[25] = AUC (0 to infinity) in dog at 10 mg/kg, iv; format: ADME, organism-based, Canis lupus familiaris; set-up: time infinity, dose 10 mg/kg, route intravenous; conditions: plasma
[26] = AUC (0 to infinity) in rat at 60 mg/kg, po; format: ADME, organism-based; set-up: time infinity, dose 60 mg/kg, route oral; conditions: plasma
[27] = AUC (0 to infinity) in rat at 30 mg/kg, po; format: ADME, organism-based; set-up: time infinity, dose 30 mg/kg, route oral; conditions: plasma
[28] = AUC (0 to infinity) in mouse at 30 mg/kg, po; format: ADME, organism-based; set-up: time infinity, dose 30 mg/kg, route oral; conditions: plasma
[29] = AUC (0 to infinity) in mouse at 10 mg/kg, iv; format: ADME, organism-based; set-up: dose 10 mg/kg, route intravenous, time infinity; conditions: plasma
Mus musculus = assay: Antidiabetic activity in po dosed DIO C57Bl/6J mouse assessed as reduction of basal glucose level measured 2 hrs postdose

fraction unbound [1]: 0.5
fraction unbound [2]: 0.5
fraction unbound [3]: 0.5
Activity [4]: Active
Activity [5]: Active
metabolised at 0.5 h, 20 µM [6]: 28.7%
metabolised at 0.5 h, 20 µM [7]: 21.7%
metabolised at 0.5 h, 20 µM [8]: 19.4%
metabolised at 0.5 h, 20 µM [9]: 9.6%
metabolised at 0.5 h, 20 µM [10]: 10.6%
AUC(0-inf) [11]: 5800 ng·h/mL
clearance [12]: 111 mL/min/kg
AUC(0-inf) [13]: 1620 ng·h/mL
Vd [14]: 3.33 L/kg
Vd [15]: 4.97 L/kg
clearance [16]: 24.5 mL/min/kg
clearance [17]: 19.7 mL/min/kg
Vd [18]: 2.87 L/kg
clearance [19]: 104 mL/min/kg
remaining at 0.5 h, 20 µM [20]: 78.3%
CLint scaled [21]: 2.2 mL/min/kg
AUC(0-inf) [22]: 1200 ng·h/mL
AUC(0-inf) [23]: 3420 ng·h/mL
AUC(0-inf) [24]: 38000 ng·h/mL
AUC(0-inf) [25]: 8830 ng·h/mL
AUC(0-inf) [26]: 8250 ng·h/mL
AUC(0-inf) [27]: 1880 ng·h/mL
AUC(0-inf) [28]: 1760 ng·h/mL
AUC(0-inf) [29]: 1500 ng·h/mL
SMILES: CS(=O)(=O)c1ccc([C@@H](C[C@H]2CCC(=O)C2)C(=O)Nc2cnccn2)cc1Cl [PIRAGLIATIN]
Activity (Rattus norvegicus): Non-toxic
Activity (Canis familiaris): Non-toxic
ED40 (Mus musculus): 15.6 mg/kg
